# Test results from ChEMBL document CHEMBL5316295, “Systematic Design of Adenosine Analogs as Inhibitors of a Clostridioides difficile-Specific DNA Adenine Methyltransferase Required for Normal Sporulation and Persistence” (J Med Chem, 2023).
# The source made the active and inactive calls. The rule behind the calls is not given here.
# Tested on: Caulobacter vibrioides
# Assay: Inhibition of Caulobacter vibrioides CcrM using 5'-CGA TTC AAA AAG TCC CAA G-3' and 3'-GCT AAG TTT TTC AGG GTT C-5' as substrate and SAM as cosubstrate at 10 uM incubated for 5 mins
# In short: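 Conditions were enzyme 0.1 μM, DNA 5 μM, SAM 30 μM, inhibitor 10 μM, at ~22 °C in 50 mM Tris–HCl pH 7.5, 100 mM NaCl, 1 mM DTT, 0.25% DMSO, run 5 min. Substrate and SAM levels were above K_M.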
row,Compound,inhibition
1,OC[C@H]1O[C@@H](n2cnc3c(NCCCc4ccc(O)cc4)ncnc32)[C@H](O)[C@@H]1O,inactive
2,CC(C)(C)OC(=O)N1CCC(CCNc2ncnc3c2ncn3[C@@H]2O[C@H](CO)[C@@H](O)[C@H]2O)CC1,inactive
3,CC(C)(C)OC(=O)N1CCC(CCCNc2ncnc3c2ncn3[C@@H]2O[C@H](CO)[C@@H](O)[C@H]2O)CC1,inactive
